This note sets out measurements from ChEMBL document CHEMBL3124928, “Synthesis, antileishmanial activity and docking study of N'-substitutedbenzylidene-2-(6,7-dihydrothieno[3,2-c]pyridin-5(4H)-yl)acetohydrazides” (Bioorg Med Chem Lett, 2014).

Values after ≈ are worked out from the molar mass of the structure shown. Active and inactive are the calls of the source. No cut-off for these calls is given here.

The subject of data set [1] is Staphylococcus aureus. The experiment in a line: Antibacterial activity against Staphylococcus aureus NCIM 2901 by standard agar method. It counts as functional. Put shortly: (§1)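 MIC determined by standard agar method, with dimethyl sulfoxide as solvent control.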
In another data set the test system is Escherichia coli. The experiment in a line: Antibacterial activity against Escherichia coli NCIM 2256 by standard agar method. It counts as functional. An outline of the steps:
as §1

Data set [2] relates to Pseudomonas aeruginosa. The experiment in a line: Antibacterial activity against Pseudomonas aeruginosa NCIM 2036 by standard agar method. It is filed as functional. Put shortly:
as §1

Data set [3] concerns Bacillus subtilis. The experiment in a line: Antibacterial activity against Bacillus subtilis NCIM 2063 by standard agar method. It is filed as functional. An outline of the steps: as §1
A further data set has as its system HeLa. The experiment in a line: Cytotoxicity against human HeLa cells up to 300 ug/ml after 72 hrs by MTT assay. It is filed as cell-based.
For the next data set, the system named is Aspergillus niger. The experiment in a line: Antifungal activity against Aspergillus niger NCIM 1196 by standard agar method. It counts as functional. Put shortly:
as §1

Another data set has as its system Leishmania donovani. The experiment in a line: Antileishmanial activity against Leishmania donovani NHOM/IN/80/DD8 promastigotes assessed as decrease in parasite growth after 72 hrs by MTT assay. Particulars: NHOM/IN/80/DD8, 72 h. It counts as functional, organism-based. An outline of the steps: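 Cultured promastigotes were used, and viability was read by a modified MTT assay, with formazan yield taken as proportional to metabolically active cells. IC50 is the concentration cutting cell growth by 50%, found by graphic interpolation.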

For a further data set, the system named is Candida albicans. The experiment in a line: Antifungal activity against Candida albicans NCIM 3471 by standard agar method. It counts as functional. Put shortly:
as §1

Data set [4] concerns Pseudomonas aeruginosa. The experiment in a line: Antibacterial activity against Pseudomonas aeruginosa NCIM 2036 up to 300 ug/ml by standard agar method. It is filed as functional, organism-based.
For data set [5], the system named is Bacillus subtilis. The experiment in a line: Antibacterial activity against Bacillus subtilis NCIM 2063 up to 300 ug/ml by standard agar method. It counts as functional, organism-based.
For data set [6], the system named is Staphylococcus aureus. The experiment in a line: Antibacterial activity against Staphylococcus aureus NCIM 2901 up to 300 ug/ml by standard agar method. It is filed as functional, organism-based.

Regarding `CC1(C)S[C@@H]2[C@H](NC(=O)[C@H](N)c3ccccc3)C(=O)N2[C@H]1C(=O)O` [AMPICILLIN], the MIC in the data set with Staphylococcus aureus [1] amounted to 250 mg/L (≈ 715 µM); with Escherichia coli, 100 mg/L (≈ 286 µM); against Pseudomonas aeruginosa [2] it was 100 mg/L (≈ 286 µM); in the data set on Bacillus subtilis [3], 250 mg/L (≈ 715 µM).
Take `COc1ccc(/C=N/NC(=O)CN2CCc3sccc3C2)c(OC)c1`: the MIC in the data set with Staphylococcus aureus [1] was found to be 75 mg/L (≈ 209 µM); in the data set with Aspergillus niger, 50 mg/L (≈ 139 µM); with Escherichia coli it was 125 mg/L (≈ 348 µM); with Pseudomonas aeruginosa [2], 250 mg/L (≈ 696 µM); with Bacillus subtilis [3] it was 100 mg/L (≈ 278 µM); with Candida albicans, 25 mg/L (≈ 69.6 µM). Further, the Activity entry with HeLa was “Non-toxic”. Also, the IC50 in the data set with Leishmania donovani was 737 µM.
On to `O=C(CN1CCc2sccc2C1)N/N=C/c1ccccc1Cl`, for which the MIC with Staphylococcus aureus [1] stood at 100 mg/L (≈ 300 µM); against Aspergillus niger it was 120 mg/L (≈ 359 µM); in the data set on Escherichia coli, 25 mg/L (≈ 74.9 µM); with Pseudomonas aeruginosa [2], 125 mg/L (≈ 374 µM); with Bacillus subtilis [3] it was 100 mg/L (≈ 300 µM); in the data set on Candida albicans, 60 mg/L (≈ 180 µM). Further, the Activity entry in the data set with HeLa was “Non-toxic”. Further, in the data set on Leishmania donovani, the IC50 is 296 µM.
In the case of `Clc1ccc(COC(Cn2ccnc2)c2ccc(Cl)cc2Cl)c(Cl)c1` (stereo unspecified) [MICONAZOLE], the MIC against Aspergillus niger was 12.5 mg/L (≈ 30 µM); in the data set on Candida albicans it was 25 mg/L (≈ 60.1 µM).
As to `CN(C)c1ccc(/C=N/NC(=O)CN2CCc3sccc3C2)cc1`, the MIC against Staphylococcus aureus [1] turned out to be 100 mg/L (≈ 292 µM); against Aspergillus niger, 100 mg/L (≈ 292 µM); against Escherichia coli, 50 mg/L (≈ 146 µM); against Candida albicans, 40 mg/L (≈ 117 µM). Further, the Activity entry with HeLa is listed as “Non-toxic”. Besides, the result in the data set with Pseudomonas aeruginosa [4] and in the data set on Bacillus subtilis [5] was inactive. Besides, the IC50 in the data set with Leishmania donovani was found to be 274 µM.
In the case of `O=C(CN1CCc2sccc2C1)N/N=C/c1ccc(Cl)cc1`, the MIC worked out at 50 mg/L (≈ 150 µM) with Staphylococcus aureus [1]; 100 mg/L (≈ 300 µM) with Aspergillus niger; 25 mg/L (≈ 74.9 µM) with Escherichia coli; 50 mg/L (≈ 150 µM) against Pseudomonas aeruginosa [2]; 100 mg/L (≈ 300 µM) against Bacillus subtilis [3]; 100 mg/L (≈ 300 µM) against Candida albicans. The Activity result in the data set on HeLa is reported as “Non-toxic”. Further, the IC50 in the data set on Leishmania donovani was found to be 738 µM.
Turning to `COc1ccc(OC)c(/C=N/NC(=O)CN2CCc3sccc3C2)c1`, the MIC was 75 mg/L (≈ 209 µM) in the data set on Staphylococcus aureus [1]; 150 mg/L (≈ 417 µM) against Aspergillus niger; 125 mg/L (≈ 348 µM) against Escherichia coli; 250 mg/L (≈ 696 µM) against Pseudomonas aeruginosa [2]; 100 mg/L (≈ 278 µM) in the data set with Bacillus subtilis [3]; 25 mg/L (≈ 69.6 µM) against Candida albicans. In the data set with HeLa, the Activity entry was “Non-toxic”. Also, in the data set on Leishmania donovani, the IC50 was 689 µM.
As to `O=C(CN1CCc2sccc2C1)N/N=C/c1ccc(O)c(O)c1`, the outcome with Staphylococcus aureus [6] and in the data set with Bacillus subtilis [5] was inactive. In addition, in the data set with HeLa, the Activity entry is reported as “Non-toxic”. In addition, the MIC was determined as 75 mg/L (≈ 226 µM) against Aspergillus niger, 50 mg/L (≈ 151 µM) in the data set with Escherichia coli, 150 mg/L (≈ 453 µM) with Pseudomonas aeruginosa [2] and 75 mg/L (≈ 226 µM) with Candida albicans. For the same molecule, in the data set with Leishmania donovani, the IC50 worked out at 672 µM.
As to `COc1ccc(/C=N/NC(=O)CN2CCc3sccc3C2)cc1OC`, the MIC in the data set with Staphylococcus aureus [1] amounted to 150 mg/L (≈ 417 µM); in the data set on Aspergillus niger it was 12.5 mg/L (≈ 34.8 µM); against Escherichia coli, 150 mg/L (≈ 417 µM); in the data set on Pseudomonas aeruginosa [2] it was 200 mg/L (≈ 556 µM); against Bacillus subtilis [3], 150 mg/L (≈ 417 µM); against Candida albicans it was 37.5 mg/L (≈ 104 µM). For the same molecule, the Activity entry in the data set with HeLa is reported as “Non-toxic”. In addition, in the data set on Leishmania donovani, the IC50 amounted to 619 µM.
Consider `COc1cccc(N)c1/C=N/NC(=O)CN1CCc2sccc2C1`, for which the minimal inhibitory concentration (MIC) against Staphylococcus aureus [1] came to 275 mg/L (≈ 798 µM); against Aspergillus niger it was 140 mg/L (≈ 406 µM); in the data set with Escherichia coli it was 175 mg/L (≈ 508 µM); against Candida albicans, 60 mg/L (≈ 174 µM). In the data set on HeLa, the Activity result is recorded as “Non-toxic”. In addition, the result with Pseudomonas aeruginosa [4] and in the data set on Bacillus subtilis [5] was inactive. Also, in the data set with Leishmania donovani, the IC50 came to 722 µM.
With `N=C(N)c1ccc(OCCCCCOc2ccc(C(=N)N)cc2)cc1` [PENTAMIDINE], in the data set on Leishmania donovani, the IC50 worked out at 16.1 µM.
Turning to `N#Cc1ccc(/C=N/NC(=O)CN2CCc3sccc3C2)cc1`, the MIC came out at 250 mg/L (≈ 771 µM) in the data set on Staphylococcus aureus [1]; 140 mg/L (≈ 432 µM) against Aspergillus niger; 100 mg/L (≈ 308 µM) in the data set on Escherichia coli; 150 mg/L (≈ 462 µM) against Pseudomonas aeruginosa [2]; 80 mg/L (≈ 247 µM) against Candida albicans. Besides, the Activity result in the data set on HeLa is reported as “Non-toxic”. Further, the outcome in the data set on Bacillus subtilis [5] was inactive. Further, the half-maximal inhibitory concentration (IC50) in the data set with Leishmania donovani was 694 µM.
Consider `O=C(O)c1cn(C2CC2)c2cc(N3CCNCC3)c(F)cc2c1=O` [CIPROFLOXACIN], for which the MIC with Staphylococcus aureus [1] is 50 mg/L (≈ 151 µM); against Escherichia coli, 25 mg/L (≈ 75.4 µM).
Take `OC(Cn1cncn1)(Cn1cncn1)c1ccc(F)cc1F` [FLUCONAZOLE]: the MIC was 10 mg/L (≈ 32.7 µM) in the data set on Aspergillus niger and 5 mg/L (≈ 16.3 µM) in the data set on Candida albicans.
Regarding `O=C(CN1CCc2sccc2C1)N/N=C/c1c(Cl)cccc1Cl`, the MIC was 250 mg/L (≈ 679 µM) in the data set on Staphylococcus aureus [1]; 160 mg/L (≈ 434 µM) with Aspergillus niger; 50 mg/L (≈ 136 µM) against Escherichia coli; 150 mg/L (≈ 407 µM) in the data set on Pseudomonas aeruginosa [2]; 250 mg/L (≈ 679 µM) in the data set with Bacillus subtilis [3]; 80 mg/L (≈ 217 µM) with Candida albicans. Further, the Activity entry with HeLa is on record as “Non-toxic”. The IC50 in the data set with Leishmania donovani was determined as 645 µM.

By MIC is commonly meant the lowest concentration that inhibits growth of the organism. A higher MIC goes with weaker potency. As usually defined, the IC50 is the concentration at which inhibition is half-maximal.
